From PubChem
RGS4 inh: human RGS4 inhibition. HEK293 M3R/RGS4 inducible, Fluo-4 calcium flux; stronger effect = higher value; triggered by carbachol at its EC20. B-score at 10 µM. 310,000 compounds, 0.45% hits;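 active = B-score, a plate-corrected calcium signal, over three deviations above library mean, with baseline fluorescence within five deviations of library mean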;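 note: RGS4 expression induced by doxycycline in cells with stable M3 receptor; B-score is computed from the integrated fluorescence ratio over baseline after carbachol; higher B-score means a larger calcium signal and so more RGS4 inhibition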
Target sequence (P49798 whole entry, looked up): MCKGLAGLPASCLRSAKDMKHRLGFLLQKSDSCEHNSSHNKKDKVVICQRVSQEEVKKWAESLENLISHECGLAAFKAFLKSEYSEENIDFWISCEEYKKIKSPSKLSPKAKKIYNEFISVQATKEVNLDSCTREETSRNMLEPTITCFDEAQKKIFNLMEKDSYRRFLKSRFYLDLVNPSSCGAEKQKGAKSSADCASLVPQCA
RGS4 act: RGS4 potentiation or activation | HEK293 M3R/inducible RGS4, carbachol calcium flux Fluo4; stronger effect = lower value | B-score at 10 µM | 310,000 compounds, 0.92% hits | AID 463111;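 active = B-score of the integrated calcium signal more than 4 SD below the library mean, with starting fluorescence not abnormally high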;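 note: negative B-score means reduced calcium response which marks RGS4 activation or potentiation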
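Test system: HEK293 cells with stable M3R and inducible RGS4; also added: carbachol at ECmax as muscarinic agonist stimulus; schedule: dye loading 30 min 37 °C, buffer rest 30 min RT; technique: kinetic calcium fluorescence imaging with Fluo4-AM dye, 2 µM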
MrgX1 ag: activates human MrgX1 receptor signaling; Q96LB2; B-score at 10 µM; AID 588627; 310,000 compounds, 0.44% hits; MrgX1-HEK293 cells, Fluo-4 calcium fluorescence, agonist mode; stronger effect = higher value;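 active = calcium response B-score plate-corrected fluorescence ratio at least 3 library SD, with starting fluorescence B-score inside 5 SD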
Target sequence (Q96LB2 whole entry, looked up): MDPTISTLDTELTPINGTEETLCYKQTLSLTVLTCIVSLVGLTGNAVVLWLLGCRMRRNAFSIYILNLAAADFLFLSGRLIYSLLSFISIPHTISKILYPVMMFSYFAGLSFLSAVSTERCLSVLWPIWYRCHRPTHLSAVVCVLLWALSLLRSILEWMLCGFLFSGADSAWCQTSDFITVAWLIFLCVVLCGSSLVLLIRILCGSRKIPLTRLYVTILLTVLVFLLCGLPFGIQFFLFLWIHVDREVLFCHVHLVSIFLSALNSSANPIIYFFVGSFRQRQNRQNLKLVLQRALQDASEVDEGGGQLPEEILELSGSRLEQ
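Assay system: stable human MrgX1 HEK293 cell line. Quantity: 15,000 cells per well. Schedule: cells plated overnight, dye loaded 0.5 h 37 °C, 0.5 h room temperature. Detection: Fluo-4 NW calcium-flux fluorescence, kinetic read. Read-out basis: peak-minus-minimum fluorescence over baseline, converted to B scores. Control set: positive and negative control wells on each plate.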
MrgX1 PAM: human MrgX1 positive allosteric modulation, primary screen; Q96LB2; MrgX1-HEK293, Fluo-4 calcium flux, FDSS; stronger effect = higher value; B-score at 10 µM; 310,000 compounds, 0.63% hits; AID 588675;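 active = plate-corrected calcium response at least 3 library SD above typical, normal starting fluorescence, not activating the receptor alone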;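 note: compound read alongside a low EC10 to EC30 dose of BAM8-22 agonist; peak minus trough fluorescence over baseline measured at the second addition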
Kir21 block: inhibitors of mouse Kir2.1 inward-rectifier potassium channel. P35561. HEK293-Kir2.1, FluxOR thallium flux fluorescence; stronger effect = lower value. B-score at 10 µM. 310,000 compounds, 0.85% hits. AID 1672;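 active = fluorescence ratio B-score at or below minus 3 SD of library scores, with starting-brightness B-score within 2 SD, cut at about -4.2 in these data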;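 note: channel flux triggered by added potassium and thallium sulfate stimulus; B-score of peak minus minimum fluorescence over baseline after thallium stimulus; more negative B-score means stronger Kir2.1 block with less thallium influx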
MrgX1 antagonist: human MrgX1 receptor antagonism, primary screen | B-score at 10 µM | MRGX1-HEK293 calcium flux, Fluo-4, BAM8-22 antagonism; stronger effect = lower value | Q96LB2 | AID 588676 | 310,000 compounds, 1.3% hits;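 active = calcium-response B-score plate-corrected more than 3 library SD below zero, starting fluorescence within 5 deviations, no agonist response on first addition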;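 note: peak minus trough fluorescence over baseline after final BAM8-22 challenge near maximal dose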
RGS4 inh valid: validation of RGS4 inhibitors; HEK293 M3R/RGS4, carbachol calcium Fluo-4 fluorescence; carbachol added at its EC20; 0 = buffer wells, 100 = carbachol control; shares compounds with RGS4 inh; calcium response, % at 10 µM; 1,700 compounds, 65% hits; AID 492999;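 active = duplicate-averaged calcium response above the buffer-only control mean plus 5 SD of those controls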;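 note: integrated fluorescence ratio F max minus min over baseline F0; higher response in RGS4-induced cells means RGS4 inhibition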
RGS4 uninduced: non-induced cell nonspecific activity of RGS4 inhibitors; shares compounds with RGS4 inh; HEK293 M3R non-induced, carbachol calcium Fluo-4; submaximal (EC20) carbachol stimulus; buffer wells 0%, carbachol control wells 100%; activity (percent), % at 10 µM; 1,900 compounds, 20% hits; call rule not given here;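 note: RGS4 induction absent so cells express M3R without RGS4; higher means more calcium signal and flags a non-specific hit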
RGS4 inh ctr2: signal in non-induced cells without carbachol, RGS4 inhibitor counter-screen; shares compounds with RGS4 inh; HEK293 M3R/RGS4 non-induced, Fluo-4 calcium, no carbachol; normalised: buffer wells 0%, carbachol wells 100%; calcium response (agonist-mode artifact), % at 10 µM; 1,900 compounds, 22% hits;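 active = duplicate-averaged calcium rise in uninduced cells above buffer wells' mean plus 5 SD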
The depositor's hits bear a star; i = inactive; · = not tested or not shown. Sampled rows, rich in hits. Any-hit rate of the full collection: about 4.1%.

SMILES	RGS4 inh	RGS4 act	MrgX1 ag	MrgX1 PAM	Kir21 block	MrgX1 antagonist	RGS4 inh valid	RGS4 uninduced	RGS4 inh ctr2
O=C(NCCOC(=O)c1ccc(C(=O)OCCNC(=O)c2cccnc2)s1)c1cccnc1	i	i	i	i	0.76	i	·	·	·
COc1cc(/C=N/OCC(=O)NC2CCS(=O)(=O)C2)ccc1OC(F)F (stereo unspecified)	i	i	i	i	-0.76	i	·	·	·
Cc1ccc(Nc2nc(N)nc(CCl)n2)cc1	4.7*	i	i	i	-0.07	i	7.0%*	i	i
COC(=O)C1=C(C)N(C)C(=O)NC1c1ccccc1 (stereo unspecified)	i	i	i	i	-0.54	i	·	·	·
CN(C)/C(Cn1cncn1)=C1/N=C(c2ccccc2)OC1=O	i	i	i	i	0.7	i	·	·	·
COc1ccc(Cl)cc1NC(=O)c1cc(-c2ccccc2O)n[nH]1	5.5*	i	i	i	-0.02	i	5.0%*	i	i
CCCC(NC(=O)COc1cc2c(c3oc(=O)cc(C)c13)CCC(C)(C)O2)C(=O)O (stereo unspecified)	i	i	i	i	1.1	i	i	i	i
COc1ccc(C(=O)/C=C/c2ccccc2)c(O)c1	i	i	i	i	-0.57	i	i	i	i
O=C(CCN1CCCCC1)c1ccc2c(c1)OCCO2	i	i	i	i	0.34	i	i	i	i
Cc1ccc(NC(=O)CSc2nnc(-c3cccnc3)n2CCN2CCCCC2)cc1	i	i	i	i	0.05	i	·	·	·
COc1ccccc1NC(=O)COc1ccc(C(=O)OCC(=O)NC(C)(C)C)cc1OC	i	i	i	i	0.32	i	·	·	·
CCOC(=O)c1[nH]c(C)c(/C(O)=C2\C(=O)C(=O)N(CCN3CCOCC3)C2c2ccco2)c1C (stereo unspecified)	i	i	i	i	-1.2	i	·	·	·
CCOC(=O)[C@@H]1[C@H]2COc3ccccc3[C@H]2N2C(=O)N(c3ccc(F)cc3)C(=O)[C@]12C	i	i	i	i	0.82	i	i	i	i
COC(=O)c1ccc(/C=C/C(=O)c2ccc(OC)c(OC)c2)cc1	8.9*	i	i	i	-0.37	i	7.0%*	44%*	i
C/C(=N\NC(=O)c1c(Cl)cnn1C)c1ccc(NC(=O)c2ccncc2)cc1	9.6*	i	i	i	1.8	i	i	i	i
Fc1ccc(CSc2nnc(-c3cccnc3)n2Cc2ccco2)cc1	i	i	i	i	-0.62	i	·	·	·
Cc1cccc2sc(NNC(=O)c3ccc(S(=O)(=O)N4CCc5ccccc5C4)cc3)nc12	i	i	i	i	0.03	i	·	i	i
CCC(C)Nc1nc2c(c(=O)[nH]c(=O)n2C)n1CCC(C)C (stereo unspecified)	i	i	i	i	-0.01	i	i	i	i
CC1(C)CC(NC(=O)c2coc(=O)c(Br)c2)CC(C)(C)N1	4.7*	i	i	i	-0.67	i	17%*	i	i
O=C(NCc1cccc(Cl)c1)c1cc(=O)[nH]c2ccccc12	i	i	i	i	1.8	i	·	·	·
CC1CCN(c2c(NCC3CCC(C(=O)NCCCc4ccccc4)CC3)c(=O)c2=O)CC1 (stereo unspecified)	6.4*	i	i	i	0.94	i	6.0%*	i	i
CC(=O)Nc1cccc(/C(C)=N/NC(=O)c2cccc(S(=O)(=O)N3CCOCC3)c2)c1	i	i	i	i	-0.02	i	·	·	·
CCC(C(=O)NCc1ccco1)N(C(=O)CNS(=O)(=O)c1ccccc1)C1CCCCC1 (stereo unspecified)	i	i	i	i	-0.31	i	·	·	·
COc1cc(C2(c3ccc(O)c(OC)c3)C(=O)N(C)c3ccc(Br)cc32)ccc1O	5.7*	i	i	i	0.19	i	12%*	i	i
Cc1cc2cc(C=C(C#N)C#N)c(Cl)nc2cc1C	5.9*	i	36*	i	0.27	i	14%*	i	25%*
SMILES	RGS4 inh	RGS4 act	MrgX1 ag	MrgX1 PAM	Kir21 block	MrgX1 antagonist	RGS4 inh valid	RGS4 uninduced	RGS4 inh ctr2
CSc1ccccc1-n1nnnc1SCc1ccccc1	i	i	i	i	-1.9	i	·	·	·
Cc1ccc(-c2ccc(/C=C3\C(=O)ON=C3c3ccccc3)o2)c([N+](=O)[O-])c1	12*	i	i	i	-0.45	-6.3*	i	i	14%*
COc1cc(OC)cc(C(=O)NNC(=S)Nc2ccccc2OC)c1	i	i	i	i	0.16	i	·	·	·
COC(c1ccccc1)c1nnc(CCC(=O)NCCC(C)C)o1 (stereo unspecified)	i	i	i	i	0.36	i	·	·	·
COc1ccc(N2CCN(C(=O)C3CCC(Cn4c(=S)[nH]c5ccccc5c4=O)CC3)CC2)cc1 (stereo unspecified)	i	i	i	i	-0.22	i	·	i	i
COc1cc(/C=C/C(=O)c2ccc(C)cc2)ccc1OCC#N	i	i	i	i	-0.02	i	i	32%*	i
CCCCCOc1ccc(Cn2ccnc2)cc1[N+](=O)[O-]	i	i	i	i	-1.5	i	·	·	·
CNC(=O)c1ncnnc1N(C)C(=O)NCc1ccccc1	i	i	i	i	-0.57	i	·	·	·
COc1ccc(Oc2cc(F)nc(N)n2)cc1	i	i	i	i	-2.7	i	·	·	·
Cc1cc(C)n2nc(Sc3ncccc3[N+](=O)[O-])nc2n1	9.5*	i	i	i	-3.6	i	28%*	34%*	i
